Results of several laboratories.
Compare with care: the assays were run in different laboratories.
PFF0160c: Dihydroorotate dehydrogenase (quinone), mitochondrial (PFF0160c, Plasmodium falciparum, UniProt Q08210)
SIGMAR1: Sigma non-opioid intracellular receptor 1 (SIGMAR1, Homo sapiens, UniProt Q99720)
Nectin-4: Nectin-4 (Homo sapiens, UniProt Q96NY8)

CCCCOc1ccccc1C(=O)NCc1csc(-c2ccccc2)n1 has an IC50 of 421 nM (PFF0160c; enzyme activity, inhibitor, absorbance).
With FC(F)(F)c1ccc2c(c1)N(CCCN1CCN(CCCl)CC1)c1ccccc1S2 the Ki was 580 nM (SIGMAR1; ligand displacement, radioligand).
For CCCC[C@@H]1NC(=O)[C@H](Cc2ccc(O)cc2)NC(=O)[C@@H]2CCCN2C(=O)[C@H](CC(=O)O)NC(=O)[C@H](C)NC(=O)[C@H](Cc2ccccc2)NC(=O)[C@@H]2CSCCC(=O)N3CN(CN(C3)C(=O)CCSC[C@@H](C(=O)N[C@@H](C)C(N)=O)NC1=O)C(=O)CCSC[C@H](NC(C)=O)C(=O)N[C@@H](CC(C)(C)C)C(=O)N1CCC[C@H]1C(=O)N[C@@H](CCC(=O)O)C(=O)N[C@H](CCCCNC(=O)CCc1cn(CCOCCOCCOCCOCCOCCC(=O)NCCCC[C@H]3NC(=O)[C@H](Cc4cccc5ccccc45)NC(=O)[C@@H]4CCCN4C(=O)CCSCCC(=O)N4CN5CN(C4)C(=O)CCSC[C@H](NC3=O)C(=O)N[C@@H](CCSC)C(=O)N[C@@H](CCCCNC(=N)N)C(=O)N[C@@H](CC(=O)O)C(=O)N[C@@H](Cc3c[nH]c4ccccc34)C(=O)N[C@@H](CO)C(=O)N[C@@H]([C@@H](C)O)C(=O)N3CCC[C@H]3C(=O)N3C[C@H](O)C[C@H]3C(=O)N[C@@H](Cc3c[nH]c4ccccc34)C(=O)N[C@H](C(N)=O)CSCCC5=O)nn1)C(=O)N1CCC[C@H]1C(=O)N[C@@H](Cc1ccc(O)cc1)C(=O)N2, the Kd was 2.2 nM (Nectin-4; binding, SPR).
The Ki of CN(C)CCOC(C)(c1ccccc1)c1ccccn1 (stereo not drawn) is reported as over 10000 nM (SIGMAR1; ligand displacement, radioligand).
CC(CNCc1cn(Cc2cc(Br)cc(Br)c2)c2ccccc12)CNc1cc(=O)c2ccccc2[nH]1 (stereo not drawn) has an IC50 of 2720 nM (PFF0160c; enzyme activity, inhibitor, absorbance).
The Kd of N[C@@H](CC(=O)O)C(=O)O is reported as 1000 nM (tar (Salmonella enterica, UniProt P02941, E302Q/E491Q); binding).
With CCCC[C@@H]1NC(=O)[C@H](Cc2ccc(O)cc2)NC(=O)[C@@H]2CCCN2C(=O)[C@H](CC(=O)O)NC(=O)[C@H](C)NC(=O)[C@H](Cc2ccccc2)NC(=O)[C@@H]2CSCCC(=O)N3CN(CN(C3)C(=O)CCSC[C@@H](C(N)=O)NC1=O)C(=O)CCSCCC(=O)N[C@@H](CC(C)(C)C)C(=O)N1CCC[C@H]1C(=O)N[C@@H](CCC(=O)O)C(=O)N[C@H](CCCCNC(=O)CCc1cn(CCOCCOCCOCCOCCOCCC(=O)N[C@H]3CSCCC(=O)N4CN5CN(C4)C(=O)CCSC[C@H](NC(=O)[C@@H](CC(=O)O)NC(=O)[C@H](Cc4cccc6ccccc46)NC(=O)[C@@H]4CCCN4C3=O)C(=O)N[C@@H](CCSC)C(=O)N[C@@H](CCCCNC(=N)N)C(=O)N[C@@H](CC(=O)O)C(=O)N[C@@H](Cc3c[nH]c4ccccc34)C(=O)N[C@@H](CO)C(=O)N[C@@H]([C@@H](C)O)C(=O)N3CCC[C@H]3C(=O)N3C[C@H](O)C[C@H]3C(=O)N[C@@H](Cc3c[nH]c4ccccc34)C(=O)N[C@H](C(N)=O)CSCCC5=O)nn1)C(=O)N1CCC[C@H]1C(=O)N[C@@H](Cc1ccc(O)cc1)C(=O)N2 the Kd was 1.4 nM (Nectin-4; binding, SPR).
Cc1cccc(C(=O)N2CCN(Cc3cccc(NC(=O)c4cccs4)c3)CC2)c1 gave an IC50 of 6610 nM (Dihydroorotate dehydrogenase (quinone), mitochondrial (PFF0160c, Plasmodium falciparum, UniProt Q08210, E182D); enzyme activity, inhibitor, absorbance).
CCCC[C@@H]1NC(=O)[C@H](Cc2ccc(O)cc2)NC(=O)[C@@H]2CCCN2C(=O)[C@H](CC(=O)O)NC(=O)[C@H](C)NC(=O)[C@H](Cc2ccccc2)NC(=O)[C@@H]2CSCCC(=O)N3CN(CN(C3)C(=O)CCSC[C@H](NC(C)=O)C(=O)N[C@@H](CC(C)(C)C)C(=O)N3CCC[C@H]3C(=O)N[C@@H](CCC(=O)O)C(=O)N[C@H](CCCCNC(=O)CCc3cn(CCOCCOCCOCCN(CCOCCOCCOCCC(=O)N[C@H]4CSCCC(=O)N5CN6CN(C5)C(=O)CCSC[C@H](NC(=O)[C@@H](CC(=O)O)NC(=O)[C@H](Cc5cccc7ccccc57)NC(=O)[C@@H]5CCCN5C4=O)C(=O)N[C@@H](CCSC)C(=O)N[C@@H](CCCCNC(=N)N)C(=O)N[C@@H](CC(=O)O)C(=O)N[C@@H](Cc4c[nH]c5ccccc45)C(=O)N[C@@H](CO)C(=O)N[C@@H]([C@@H](C)O)C(=O)N4CCC[C@H]4C(=O)N4C[C@H](O)C[C@H]4C(=O)N[C@@H](Cc4c[nH]c5ccccc45)C(=O)N[C@H](C(N)=O)CSCCC6=O)CCOCCOCCOCCn4cc(CCC(=O)NCCCC[C@H]5NC(=O)[C@H](CCC(=O)O)NC(=O)[C@@H]6CCCN6C(=O)[C@H](CC(C)(C)C)NC(=O)[C@@H](NC(C)=O)CSCCC(=O)N6CN7CN(C6)C(=O)CCSC[C@H](NC(=O)[C@H](Cc6ccc(O)cc6)NC(=O)[C@@H]6CCCN6C5=O)C(=O)N[C@@H](Cc5ccccc5)C(=O)N[C@@H](C)C(=O)N[C@@H](CC(=O)O)C(=O)N5CCC[C@H]5C(=O)N[C@@H](Cc5ccc(O)cc5)C(=O)N[C@@H](CCCC)C(=O)NCCSCCC7=O)nn4)nn3)C(=O)N3CCC[C@H]3C(=O)N[C@@H](Cc3ccc(O)cc3)C(=O)N2)C(=O)CCSCCNC1=O gave a Kd of 2.8 nM (Nectin-4; binding, SPR).
The Ki of CC(C)NC[C@@H](O)COc1cccc2ccccc12 is reported as 344 nM (SIGMAR1; ligand displacement, radioligand).
CCCC[C@@H]1NC(=O)[C@H](Cc2ccc(O)cc2)NC(=O)[C@@H]2CCCN2C(=O)[C@H](CC(=O)O)NC(=O)[C@H](C)NC(=O)[C@H](Cc2ccccc2)NC(=O)[C@@H]2CSCCC(=O)N3CN(CN(C3)C(=O)CCSC[C@H](NC(C)=O)C(=O)N[C@@H](CC(C)(C)C)C(=O)N3CCC[C@H]3C(=O)N[C@@H](CCC(=O)O)C(=O)N[C@H](CCCCNC(=O)CCc3cn(CCOCCOCCOCCOCCOCCC(=O)N[C@H]4CSCCC(=O)N5CN6CN(C5)C(=O)CCSC[C@H](NC(=O)[C@@H](CC(=O)O)NC(=O)[C@H](Cc5cccc7ccccc57)NC(=O)[C@@H]5CCCN5C4=O)C(=O)N[C@@H](CCSC)C(=O)N[C@@H](CCCCNC(=N)N)C(=O)N[C@@H](CC(=O)O)C(=O)N[C@@H](Cc4c[nH]c5ccccc45)C(=O)N[C@@H](CO)C(=O)N[C@@H]([C@@H](C)O)C(=O)N4CCC[C@H]4C(=O)N4C[C@H](O)C[C@H]4C(=O)N[C@@H](Cc4c[nH]c5ccccc45)C(=O)N[C@H](C(N)=O)CSCCC6=O)nn3)C(=O)N3CCC[C@H]3C(=O)N[C@@H](Cc3ccc(O)cc3)C(=O)N2)C(=O)CCSC[C@@H](C(N)=O)NC1=O gave a Kd of 2 nM (Nectin-4; binding, SPR).
For Fc1ccc([C@@H]2CCNC[C@H]2COc2ccc3c(c2)OCO3)cc1, the Ki was 365 nM (SIGMAR1; ligand displacement, radioligand).
